Active and inactive are the calls of the source. The calls are words filed in the database; no cut-off is given here.
Assays:
[1] = system: HCT-116; assay: Drug metabolism in human HCT116 cells assessed as 7-O-POC-Q level at 30 uM after 3 hrs by HPLC analysis; assay type: ADME, cell-based; settings: hct-116, 3 h
Summary of the method: (§1)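 MCF-7 or HCT116 cells were seeded at 2×10^5 per well and grown 24 h at 37 °C, 5% CO2, then given 30 µM conjugate. At 1, 3, 6 and 12 h cells were PBS-washed, trypsinized, sonicated and filtered. Lysates were run on C18 HPLC (UV 340 nm). Each species is reported as a percentage of integrated peak area; peaks were identified by MALDI-TOF MS.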

[2] = system: MCF7; assay: Drug metabolism in human MCF7 cells assessed as quercetin sulfate level at 30 uM after 1 hr by HPLC analysis; assay type: ADME, cell-based; settings: mcf7, 1 h; summary of the method: as §1
[3] = Metabolic stability in human HCT116 cells assessed as compound remaining at 30 uM after 1 hr by HPLC analysis; assay type: ADME, cell-based, HCT-116; settings: read-out: Stability; summary of the method: as §1
[4] = Metabolic stability in human MCF7 cells assessed as compound remaining at 30 uM after 6 hrs by HPLC analysis; assay type: ADME, cell-based; settings: read-out: Stability; summary of the method: as §1
[5] = system: HCT-116; assay: Drug metabolism in human HCT116 cells assessed as quercetin sulfate level at 30 uM after 1 hr by HPLC analysis; assay type: ADME, cell-based; settings: hct-116, 1 h; summary of the method: as §1
[6] = system: HCT-116; assay: Drug metabolism in human HCT116 cells assessed as quercetin level at 30 uM after 3 hrs by HPLC analysis; assay type: ADME, cell-based; settings: hct-116, 3 h; summary of the method: as §1
[7] = system: HCT-116; assay: Drug metabolism in human HCT116 cells assessed as quercetin level at 30 uM after 1 hr by HPLC analysis; assay type: ADME, cell-based; settings: hct-116, 1 h; summary of the method: as §1
[8] = system: HCT-116; assay: Drug metabolism in human HCT116 cells assessed as quercetin sulfate level at 30 uM after 3 hrs by HPLC analysis; assay type: ADME, cell-based; settings: hct-116, 3 h; summary of the method: as §1
[9] = system: HCT-116; assay: Drug metabolism in human HCT116 cells assessed as quercetin sulfate level at 30 uM after 12 hrs by HPLC analysis; assay type: ADME, cell-based; settings: hct-116, 12 h; summary of the method: as §1
[10] = system: HCT-116; assay: Drug metabolism in human HCT116 cells assessed as quercetin-glucuronide level at 30 uM after 6 hrs by HPLC analysis; assay type: ADME, cell-based; settings: hct-116, 6 h; summary of the method: as §1
[11] = system: HCT-116; assay: Drug metabolism in human HCT116 cells assessed as 7-O-POC-Q level at 30 uM after 12 hrs by HPLC analysis; assay type: ADME, cell-based; settings: hct-116, 12 h; summary of the method: as §1
[12] = Half life of the compound in PBS buffer at pH 7.4 at 50 uM by HPLC analysis; assay type: physicochemical
Summary of the method: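 Compound at 50 µM in PBS pH 7.4, incubated at 37 °C. Aliquots were drawn at 0, 1, 3, 6, 12, 24, 48 and 96 h and analysed by C18 reverse-phase HPLC with an acetonitrile/0.1% formic acid gradient, detected by UV at 340 nm.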

[13] = Metabolic stability in human MCF7 cells assessed as compound remaining at 30 uM after 3 hrs by HPLC analysis; assay type: ADME, cell-based; settings: read-out: Stability; summary of the method: as §1
[14] = system: MCF7; assay: Drug metabolism in human MCF7 cells assessed as quercetin sulfate level at 30 uM after 12 hrs by HPLC analysis; assay type: ADME, cell-based; settings: mcf7, 12 h; summary of the method: as §1
[15] = system: MCF7; assay: Drug metabolism in human MCF7 cells assessed as quercetin level at 30 uM after 12 hrs by HPLC analysis; assay type: ADME, cell-based; settings: mcf7, 12 h; summary of the method: as §1
[16] = system: MCF7; assay: Drug metabolism in human MCF7 cells assessed as quercetin-glucuronide level at 30 uM after 12 hrs by HPLC analysis; assay type: ADME, cell-based; settings: mcf7, 12 h; summary of the method: as §1
[17] = system: HCT-116; assay: Drug metabolism in human HCT116 cells assessed as quercetin level at 30 uM after 6 hrs by HPLC analysis; assay type: ADME, cell-based; settings: hct-116, 6 h; summary of the method: as §1
[18] = Metabolic stability in human HCT116 cells assessed as compound remaining at 30 uM after 6 hrs by HPLC analysis; assay type: ADME, cell-based, HCT-116; settings: read-out: Stability; summary of the method: as §1
[19] = system: MCF7; assay: Cytotoxicity against human MCF7 cells at 1 to 100 uM after 12 hrs by MTT assay; assay type: functional, cell-based
Summary of the method: (§2)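 MCF-7 or HCT116 cells were seeded at 5×10^3 per well in DMEM with 10% FBS and grown 1 day at 37 °C, 5% CO2. Compounds in 1% DMSO were added at 1, 5, 10, 50, 100 or 250 µM. Viability was read by MTT after 12 h; each assay was done three times.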

[20] = system: MCF7; assay: Drug metabolism in human MCF7 cells assessed as 7-O-POC-Q level at 30 uM after 12 hrs by HPLC analysis; assay type: ADME, cell-based; settings: mcf7, 12 h; summary of the method: as §1
[21] = system: MCF7; assay: Drug metabolism in human MCF7 cells assessed as 3-O-POC-Q level at 30 uM after 12 hrs by HPLC analysis; assay type: ADME, cell-based; settings: mcf7, 12 h; summary of the method: as §1
[22] = system: HCT-116; assay: Drug metabolism in human HCT116 cells assessed as quercetin sulfate level at 30 uM after 6 hrs by HPLC analysis; assay type: ADME, cell-based; settings: hct-116, 6 h; summary of the method: as §1
[23] = system: HCT-116; assay: Drug metabolism in human HCT116 cells assessed as quercetin-glucuronide level at 30 uM after 12 hrs by HPLC analysis; assay type: ADME, cell-based; settings: hct-116, 12 h; summary of the method: as §1
[24] = system: HCT-116; assay: Cytotoxicity against human HCT116 cells at 1 to 100 uM after 12 hrs by MTT assay; assay type: functional, cell-based; summary of the method: as §2
[25] = system: HCT-116; assay: Drug metabolism in human HCT116 cells assessed as 7-O-POC-Q level at 30 uM after 1 hr by HPLC analysis; assay type: ADME, cell-based; settings: hct-116, 1 h; summary of the method: as §1
[26] = system: MCF7; assay: Metabolic stability in human MCF7 cells assessed as compound remaining at 30 uM after 12 hrs by HPLC analysis; assay type: ADME, cell-based; settings: mcf7, 12 h; summary of the method: as §1
[27] = system: HCT-116; assay: Drug metabolism in human HCT116 cells assessed as quercetin-glucuronide level at 30 uM after 1 hr by HPLC analysis; assay type: ADME, cell-based; settings: hct-116, 1 h; summary of the method: as §1
[28] = Half life of the compound in DMEM cell-free cell culture medium at 50 uM by HPLC analysis; assay type: physicochemical
Summary of the method: (§3)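 Conjugates diluted from a 10 mM DMSO stock to 50 µM final in cell-free culture medium (DMEM with 10% FBS), held at 37 °C. Samples were taken at 0, 1, 3, 6, 12, 24, 48 and 96 h, vortexed, and run on C18 reverse-phase HPLC with an acetonitrile/0.1% formic acid gradient at 1 mL/min, detected by UV at 340 nm.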

[29] = Solubility of the compound in PBS buffer at 0.5 to 300 uM; assay type: physicochemical
Summary of the method: (§4)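 DMSO stocks ([…]–10 mM) were serially diluted into PBS pH 7.4 or DMEM with 10% FBS to final 0.5, 5, 25, 50, 100, 200 µM (2% DMSO) and 300 µM (3% DMSO). Solubility was judged by forward light scattering in a laser nephelometer.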

[30] = Solubility of the compound in DMEM cell-free cell culture medium up to 100 uM; assay type: physicochemical; summary of the method: as §4
[31] = system: MCF7; assay: Drug metabolism in human MCF7 cells assessed as 7-O-POC-Q level at 30 uM after 3 hrs by HPLC analysis; assay type: ADME, cell-based; settings: mcf7, 3 h; summary of the method: as §1
[32] = Drug degradation in DMEM cell-free cell culture medium assessed as formation of 3-O-POC-Q at 50 uM after 24 hrs by HPLC analysis; assay type: physicochemical; summary of the method: as §3
[33] = Metabolic stability in human HCT116 cells assessed as compound remaining at 30 uM after 3 hrs by HPLC analysis; assay type: ADME, cell-based, HCT-116; settings: read-out: Stability; summary of the method: as §1
[34] = Metabolic stability in human MCF7 cells assessed as compound remaining at 30 uM after 1 hr by HPLC analysis; assay type: ADME, cell-based; settings: read-out: Stability; summary of the method: as §1
[35] = system: HCT-116; assay: Drug metabolism in human HCT116 cells assessed as quercetin-glucuronide level at 30 uM after 3 hrs by HPLC analysis; assay type: ADME, cell-based; settings: hct-116, 3 h; summary of the method: as §1
[36] = system: HCT-116; assay: Drug metabolism in human HCT116 cells assessed as 7-O-POC-Q level at 30 uM after 6 hrs by HPLC analysis; assay type: ADME, cell-based; settings: hct-116, 6 h; summary of the method: as §1
[37] = system: MCF7; assay: Drug metabolism in human MCF7 cells assessed as 7-O-POC-Q level at 30 uM after 6 hrs by HPLC analysis; assay type: ADME, cell-based; settings: mcf7, 6 h; summary of the method: as §1
[38] = Metabolic stability in human HCT116 cells assessed as compound remaining at 30 uM after 12 hrs by HPLC analysis; assay type: ADME, cell-based, HCT-116; settings: read-out: Stability; summary of the method: as §1
[39] = Chemical stability of the compound in DMEM cell-free cell culture medium at 50 uM after 24 to 54 hrs by HPLC analysis; assay type: physicochemical; summary of the method: as §3
[40] = system: MCF7; assay: Drug metabolism in human MCF7 cells assessed as quercetin-glucuronide level at 30 uM after 1 hr by HPLC analysis; assay type: ADME, cell-based; settings: mcf7, 1 h; summary of the method: as §1
[41] = system: HCT-116; assay: Drug metabolism in human HCT116 cells assessed as quercetin level at 30 uM after 12 hrs by HPLC analysis; assay type: ADME, cell-based; settings: hct-116, 12 h; summary of the method: as §1
[42] = Solubility of the compound in PBS buffer at 300 uM; assay type: physicochemical; summary of the method: as §4

SMILES | Stability [2] | remaining at 1 h, 30 µM [3] | remaining at 6 h, 30 µM [4] | Stability [5] | Stability [6] | Stability [7] | Stability [8] | Stability [9] | Stability [10] | half-life at 50 µM [12] | remaining at 3 h, 30 µM [13] | Stability [14] | Stability [15] | Stability [16] | Stability [17] | remaining at 6 h, 30 µM [18] | Activity [19] | Stability [22] | Stability [23] | Activity [24] | further results
CC(C)OC(=O)OCOc1cc(O)c2c(=O)c(OCOC(=O)OC(C)C)c(-c3ccc(O)c(O)c3)oc2c1 | Stable | 64% | 1% | Stable | Stable | Stable | Stable | Stable | Stable | > 96 h | 6% | Stable | Stable | Stable | Stable | 20% | Active | Stable | Stable | Active | Stability [1]: Stable; Stability [11]: Stable; Stability [20]: Stable; Stability [21]: Stable; Stability [25]: Stable; Stability [26]: Stable; Stability [27]: Stable; half-life at 50 µM [28]: 24 h; solubility [29]: Insoluble; solubility [30]: soluble; Stability [31]: Stable; Drug degradation [32]: Active; remaining at 3 h, 30 µM [33]: 47%; remaining at 1 h, 30 µM [34]: 25%; Stability [35]: Stable; Stability [36]: Stable; Stability [37]: Stable; remaining at 12 h, 30 µM [38]: 3%
CC(C)OC(=O)OCOc1c(-c2ccc(O)c(O)c2)oc2cc(O)cc(O)c2c1=O | Stable | 80% | 4% | Stable | Stable | Stable | Stable | Stable | Stable | > 96 h | 49% | Stable | Stable | Stable | Stable | 71% | Active | Stable | Stable | inactive | Stability [39]: Stable; Stability [40]: Stable; Stability [41]: Stable; solubility [42]: soluble; Stability [26]: Stable; Stability [27]: Stable; half-life at 50 µM [28]: 54 h; solubility [29]: soluble; solubility [30]: soluble; remaining at 3 h, 30 µM [33]: 76%; remaining at 1 h, 30 µM [34]: 92%; Stability [35]: Stable; remaining at 12 h, 30 µM [38]: 65%
